In ChEMBL document CHEMBL3085659, “Synthesis, antiproliferative and apoptosis-inducing activity of thiazolo[5,4-d]pyrimidines” (Eur J Med Chem, 2013):

Tests used:
[1] = test system: T47D; assay: Antiproliferative activity against human T47D cells assessed as growth inhibition at 10 uM after 48 hrs by SRB assay; assay type: functional; details: read-out: GI
[2] = Antiproliferative activity against human NCI-H322 cells after 48 hrs by SRB assay; assay type: functional, cell-based; details: NCI-H322, 48 h
[3] = test system: A549; assay: Antiproliferative activity against human A549 cells after 48 hrs by SRB assay; assay type: functional, cell-based; details: A549, 48 h
[4] = test system: A549; assay: Induction of apoptosis in human A549 cells assessed as nuclear condensation, membrane blebbing and formation of apoptotic bodies after 24 hrs using DAPI staining by fluorescence microscopic analysis; assay type: functional, cell-based
Summary of the method: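 A549 (1.5 × 10^5 cells/ml) treated 24 h at 1, 3, 5, 10 µM; trypsinized, methanol-fixed 20 min at −20 °C, DAPI (1 µg/ml) 20 min at 37 °C; nuclei scored by UV fluorescence microscopy at 40× for condensation, blebbing, apoptotic bodies; paclitaxel 1 µM positive control, untreated cells as reference.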

[5] = test system: A549; assay: Induction of apoptosis in human A549 cells assessed as reduction of procaspase-3 expression after 24 hrs by Western blot analysis; assay type: functional, cell-based
Summary of the method: (§1)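 Cells treated 24 h (HL-60 at 5, 20, 30 µM; A549 at 1, 3, 10 µM); RIPA lysates, 70 µg protein resolved by SDS-PAGE, transferred to PVDF, blocked in 5% milk, probed for PARP-1 and procaspase-3 with HRP secondaries, ECL detection.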

[6] = test system: A549; assay: Cell cycle arrest in human A549 cells assessed as accumulation at S phase at 10 uM after 24 hrs using propidium iodide staining by flow cytometry (reference value: 40%); assay type: functional
Summary of the method: (§2)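 A549 at 1.2 × 10^5 cells/ml in six-well plates exposed 24 h to 1, 3 or 10 µM; PBS-washed, fixed overnight in 70% ethanol, RNase (100 µg/ml) digestion 45 min at 37 °C, propidium iodide staining; flow cytometric DNA content gives sub-G1 (apoptotic), G1, S and G2-M fractions versus untreated cells.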

[7] = test system: A-431; assay: Antiproliferative activity against human A431 cells assessed as growth inhibition at 10 uM after 48 hrs by SRB assay; assay type: functional; details: A-431, 48 h, read-out: GI
[8] = test system: A549; assay: Induction of apoptosis in human A549 cells assessed as cleavage of PARP1 after 24 hrs by Western blot analysis; assay type: functional, cell-based; summary of the method: as §1
[9] = test system: A549; assay: Cell cycle arrest in human A549 cells assessed as accumulation at S phase at 1 uM after 24 hrs using propidium iodide staining by flow cytometry (reference value: 40%); assay type: functional; summary of the method: as §2
[10] = test system: T98G; assay: Antiproliferative activity against human T98G cells after 48 hrs by SRB assay; assay type: functional, cell-based
[11] = test system: PC-3; assay: Antiproliferative activity against human PC3 cells assessed as growth inhibition at 10 uM after 48 hrs by SRB assay; assay type: functional; details: PC-3, 48 h, read-out: GI
[12] = test system: A549; assay: Cell cycle arrest in human A549 cells assessed as accumulation at G1 phase at 3 uM after 24 hrs using propidium iodide staining by flow cytometry (reference value: 59%); assay type: functional; summary of the method: as §2
[13] = test system: T98G; assay: Antiproliferative activity against human T98G cells assessed as growth inhibition at 10 uM after 48 hrs by SRB assay; assay type: functional; details: read-out: GI
[14] = test system: A549; assay: Antiproliferative activity against human A549 cells assessed as growth inhibition at 10 uM after 48 hrs by SRB assay; assay type: functional; details: A549, 48 h, read-out: GI
[15] = test system: A549; assay: Induction of apoptosis in human A549 cells at 10 uM after 24 hrs using propidium iodide staining by flow cytometry (reference value: 7%); assay type: functional; summary of the method: as §2
[16] = test system: A549; assay: Cell cycle arrest in human A549 cells assessed as accumulation at G2 phase at 10 uM after 24 hrs using propidium iodide staining by flow cytometry (reference value: 1%); assay type: functional; summary of the method: as §2
[17] = test system: A549; assay: Cell cycle arrest in human A549 cells assessed as accumulation at G1 phase at 10 uM after 24 hrs using propidium iodide staining by flow cytometry (reference value: 59%); assay type: functional; summary of the method: as §2
[18] = Antiproliferative activity against human MIAPaCa2 cells assessed as growth inhibition at 10 uM after 48 hrs by SRB assay; assay type: functional; details: MIA PaCa-2, 48 h, read-out: GI
[19] = test system: HL-60; assay: Antiproliferative activity against human HL60 cells assessed as growth inhibition at 10 uM after 48 hrs by SRB assay; assay type: functional; details: HL-60, 48 h, read-out: GI
[20] = test system: A549; assay: Cell cycle arrest in human A549 cells assessed as accumulation at S phase at 3 uM after 24 hrs using propidium iodide staining by flow cytometry (reference value: 40%); assay type: functional; summary of the method: as §2
[21] = test system: A549; assay: Cell cycle arrest in human A549 cells assessed as accumulation at G2 phase at 1 uM after 24 hrs using propidium iodide staining by flow cytometry (reference value: 1%); assay type: functional; summary of the method: as §2
[22] = test system: A549; assay: Induction of apoptosis in human A549 cells at 1 uM after 24 hrs using propidium iodide staining by flow cytometry (reference value: 7%); assay type: functional; summary of the method: as §2
[23] = test system: A-431; assay: Antiproliferative activity against human A431 cells after 48 hrs by SRB assay; assay type: functional, cell-based; details: A-431, 48 h
[24] = Antiproliferative activity against human NCI-H322 cells assessed as growth inhibition at 10 uM after 48 hrs by SRB assay; assay type: functional; details: NCI-H322, 48 h, read-out: GI
[25] = test system: A549; assay: Cell cycle arrest in human A549 cells assessed as accumulation at G2 phase at 3 uM after 24 hrs using propidium iodide staining by flow cytometry (reference value: 1%); assay type: functional; summary of the method: as §2
[26] = test system: A549; assay: Cell cycle arrest in human A549 cells assessed as accumulation at G1 phase at 1 uM after 24 hrs using propidium iodide staining by flow cytometry (reference value: 59%); assay type: functional; summary of the method: as §2
[27] = test system: A549; assay: Induction of apoptosis in human A549 cells at 3 uM after 24 hrs using propidium iodide staining by flow cytometry (reference value: 7%); assay type: functional; summary of the method: as §2

Work on `CCN(CC)c1ncnc2sc(Nc3ccc(Cl)cc3)nc12` yielded an inhibition of growth at 10 µM [1] of 18%, an IC50 [2] of 7.1 µM and an IC50 [3] of 1.4 µM. The Activity [4] was “Dose-dependent effect”, the Activity [5] was “Dose-dependent effect” and the Activity [6] was 43%. For the same molecule, the inhibition of growth at 10 µM [7] was 82%, the Activity [8] was “Dose-dependent effect” and the Activity [9] was 44%. It also gave an IC50 [10] of 3.4 µM, an inhibition of growth at 10 µM [11] of 22% and an Activity [12] of 65%. For the same molecule, the inhibition of growth at 10 µM [13] was 74%, the inhibition of growth at 10 µM [14] was 81% and the Activity [15] was 53%. For the same molecule, the Activity [16] was 26%, the Activity [17] was 31% and the inhibition of growth at 10 µM [18] was 14%. It also gave an inhibition of growth at 10 µM [19] of 22%, an Activity [20] of 31% and an Activity [21] of 1%. The Activity [22] was 22%, the IC50 [23] was 3.1 µM and the inhibition of growth at 10 µM [24] was 57%. For the same molecule, the Activity [25] was 4%, the Activity [26] was 55% and the Activity [27] was 44%.
